The record followed here is ChEMBL document CHEMBL4359898, “Pyrazolo-benzothiazole hybrids: Synthesis, anticancer properties and evaluation of antiangiogenic activity using in vitro VEGFR-2 kinase and in vivo transgenic zebrafish model” (Eur J Med Chem, 2019).

The subject of test [1] is PC-3. The test can be described thus: Induction of apoptosis in human PC3 cells assessed as late apoptotic cells at 3 uM incubated for 48 hrs by annexin V FITC and propidium iodide staining based flow cytometry (reference value: 1.2 %). Type of test: functional. The procedure, abridged: (§1)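 PC-3 cells at 1 × 10^6 per well were treated 48 h at […]. Cells were trypsinised, washed in PBS and resuspended in annexin binding buffer. Annexin V-FITC and PI were added for 15 min at room temperature. 10000 cells were analysed by flow cytometry and sorted into quadrants as live, early apoptotic, late apoptotic or necrotic.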

Test [2] has as its system PC-3. Kind of test: Induction of apoptosis in human PC3 cells assessed as viable cells at 5 uM incubated for 48 hrs by annexin V FITC and propidium iodide staining based flow cytometry (reference value: 95 %). The format is functional. The settings on record: PC-3, 48 h, read-out: Activity. In short, it runs like this:
as §1

Test [3] concerns PC-3. Kind of test: Cell cycle arrest in human PC3 cells assessed as accumulation in G0/G1 phase at 3 uM incubated for 48 hrs by propidium iodide based flow cytometry (reference value: 51.3 %). Type of test: functional.
Test [4] relates to Danio rerio. Kind of test: Antiangiogenic activity in transgenic fli1a:EGFP-tagged zebrafish embryo assessed as reduction in intersegmental vessel sprouting at 0.5 uM administered from 24 hrs post fertilization and measured after 72 hrs by fluorescence microscopy relative to control. Type of test: functional. Also on record: scale not given: the % may be the effect or the level left. The procedure, abridged:
(§2)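 Embryos staged after natural spawning and kept in E3 medium at 28.5 °C. At 1 dpf, 10 embryos per well were placed in E3 containing compound at […] and incubated 72 h at 28.5 °C. Untreated and 1% DMSO vehicle controls were included. Larvae were anaesthetised with 0.01% tricaine and mounted in 1% low-melt agarose. ISVs were imaged in the green channel, and % defective ISVs was counted manually.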

In test [5] the test system is PC-3. The test can be described thus: Induction of apoptosis in human PC3 cells assessed as mitochondrial membrane potential loss incubated for 48 hrs by JC1 staining based fluorescence microscopy. Type of test: functional, cell-based. In short, it runs like this: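 PC-3 cells were plated at 5 × 10^5 cells/mL and incubated 48 h with […]. The medium was then replaced with fresh medium containing JC-1 for 20 min. After three PBS washes, red and green fluorescence was imaged, and depolarisation was read as a rise in the green/red ratio.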

The test system of test [6] is U-87 MG. As to conditions: Homo sapiens; U-87MG ATCC.
The test system of test [7] is PC-3. The test can be described thus: Cell cycle arrest in human PC3 cells assessed as accumulation in G0/G1 phase incubated for 48 hrs by propidium iodide based flow cytometry. Type of test: functional.
Test [8] has as its system PC-3. Kind of test: Induction of apoptosis in human PC3 cells assessed as early apoptotic cells at 5 uM incubated for 48 hrs by annexin V FITC and propidium iodide staining based flow cytometry (reference value: 2.8 %). Type of test: functional. In short, it runs like this: as §1
The subject of test [9] is PC-3. The test can be described thus: Induction of apoptosis in human PC3 cells assessed as necrotic cells at 5 uM incubated for 48 hrs by annexin V FITC and propidium iodide staining based flow cytometry (reference value: 1 %). Type of test: functional. The procedure, abridged: as §1
The test system of test [10] is PC-3. Kind of test: Induction of apoptosis in human PC3 cells assessed as necrotic cells at 3 uM incubated for 48 hrs by annexin V FITC and propidium iodide staining based flow cytometry (reference value: 1 %). Type of test: functional. In short, it runs like this: as §1
For the next test, the system named is HT-29. Kind of test: Cytotoxicity against human HT-29 cells assessed as reduction in cell viability incubated for 72 hrs by MTT assay. As to conditions: HT-29, 72 h.
Test [11] has as its system PC-3. Kind of test: Induction of apoptosis in human PC3 cells assessed as nuclei condensation incubated for 48 hrs by […] staining based fluorescence microscopy. The format is functional, cell-based. In short, it runs like this: (§3)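 PC-3 cells on coverslips (1 × 10^6 per well) were incubated 48 h with […]. Cells were PBS-washed, 4% paraformaldehyde was added, and they were stained 20 min with […]. After three PBS washes, nuclei were examined by fluorescence microscopy for chromatin condensation and fragmentation.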

The test system of test [12] is PC-3. As to conditions: Homo sapiens, 3 uM.
For a further test, the system named is HEK-293T. Kind of test: Cytotoxicity against HEK293T cells assessed as reduction in cell viability incubated for 72 hrs by MTT assay. As to conditions: Homo sapiens.
Test [13] relates to Danio rerio. The test can be described thus: Antiangiogenic activity in transgenic fli1a:EGFP-tagged zebrafish embryo assessed as reduction in intersegmental vessel sprouting administered from 24 hrs post fertilization and measured after 72 hrs by fluorescence microscopy. Type of test: functional, organism-based. The procedure, abridged:
as §2

The subject of test [14] is U-87 MG. The test can be described thus: Cytotoxicity against human U87MG cells assessed as reduction in cell viability incubated for 72 hrs by MTT assay.
For test [15], the system named is PC-3. The test can be described thus: Induction of apoptosis in human PC3 cells assessed as necrotic cells at 1 uM incubated for 48 hrs by annexin V FITC and propidium iodide staining based flow cytometry (reference value: 1 %). The format is functional. The procedure, abridged:
as §1

The test system of test [16] is PC-3. The test can be described thus: Cytotoxicity against human PC3 cells assessed as reduction in cell viability incubated for 72 hrs by MTT assay. As to conditions: PC-3, 72 h.
In test [17] the test system is PC-3. Kind of test: Induction of apoptosis in human PC3 cells assessed as viable cells at 3 uM incubated for 48 hrs by annexin V FITC and propidium iodide staining based flow cytometry (reference value: 95 %). The format is functional. The settings on record: PC-3, 48 h, read-out: Activity. In short, it runs like this:
as §1

Test [18] has as its system PC-3. Kind of test: Cell cycle arrest in human PC3 cells assessed as accumulation in G0/G1 phase at 1 uM incubated for 48 hrs by propidium iodide based flow cytometry (reference value: 51.3 %). Type of test: functional.
The test system of test [19] is PC-3. As to conditions: Homo sapiens, 1 to 5 uM.
The test system of another test is A549. Kind of test: Cytotoxicity against human A549 cells assessed as reduction in cell viability incubated for 72 hrs by MTT assay. As to conditions: A549, 72 h.
Test [20] relates to PC-3. The test can be described thus: Induction of apoptosis in human PC3 cells incubated for 48 hrs by annexin V FITC and propidium iodide staining based flow cytometry. The format is functional, cell-based. In short, it runs like this:
as §1

Test [21] concerns PC-3. The test can be described thus: Induction of apoptosis in human PC3 cells assessed as nuclei fragmentation incubated for 48 hrs by […] staining based fluorescence microscopy. Type of test: functional, cell-based. The procedure, abridged:
as §3

Test [22] concerns PC-3. The test can be described thus: Induction of apoptosis in human PC3 cells at incubated for 48 hrs by […] staining based fluorescence microscopy. The format is functional, cell-based. The procedure, abridged: as §3
The test system of test [23] is PC-3. The test can be described thus: Induction of apoptosis in human PC3 cells assessed as viable cells at 1 uM incubated for 48 hrs by annexin V FITC and propidium iodide staining based flow cytometry (reference value: 95 %). The settings on record: PC-3, 48 h, read-out: Activity. Type of test: functional. In short, it runs like this: as §1
The test system of test [24] is PC-3. Kind of test: Induction of apoptosis in human PC3 cells assessed as late apoptotic cells at 5 uM incubated for 48 hrs by annexin V FITC and propidium iodide staining based flow cytometry (reference value: 1.2 %). The format is functional. In short, it runs like this:
as §1

In test [25] the test system is PC-3. Kind of test: Induction of apoptosis in human PC3 cells assessed as early apoptotic cells at 3 uM incubated for 48 hrs by annexin V FITC and propidium iodide staining based flow cytometry (reference value: 2.8 %). The format is functional. The procedure, abridged:
as §1

Test [26] deals with PC-3. The test can be described thus: Cell cycle arrest in human PC3 cells assessed as reduction in G2/M phase population at 1 uM incubated for 48 hrs by propidium iodide staining based flow cytometry. The format is functional.
The subject of test [27] is PC-3. Kind of test: Induction of apoptosis in human PC3 cells assessed as early apoptotic cells at 1 uM incubated for 48 hrs by annexin V FITC and propidium iodide staining based flow cytometry (reference value: 2.8 %). Type of test: functional. The procedure, abridged: as §1
In test [28] the test system is PC-3. The test can be described thus: Cell cycle arrest in human PC3 cells assessed as accumulation in G0/G1 phase at 5 uM incubated for 48 hrs by propidium iodide based flow cytometry (reference value: 51.3 %). The format is functional.
For test [29], the system named is PC-3. The test can be described thus: Inhibition of cell migration in human PC3 cells at 5 uM incubated for 48 hrs by phase contrast microscopy based scratch wound healing assay relative to control. Type of test: functional. The settings on record: PC-3, 48 h. The procedure, abridged: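 Confluent PC-3 monolayers were scratched with a pipette tip to leave lanes about 1 mm wide, and debris was washed off with PBS. Cells were given complete medium alone or medium containing […]. Wounds were imaged by phase contrast at time zero and after 48 h.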

Test [30] deals with Danio rerio. Kind of test: Antiangiogenic activity in transgenic fli1a:EGFP-tagged zebrafish embryo assessed as reduction in intersegmental vessel sprouting at 1 uM administered from 24 hrs post fertilization and measured after 72 hrs by fluorescence microscopy relative to control. The format is functional. Also noted: scale not given: the % may be the effect or the level left. In short, it runs like this:
as §2

For test [31], the system named is Danio rerio. The test can be described thus: Antiangiogenic activity in transgenic fli1a:EGFP-tagged zebrafish embryo assessed as reduction in intersegmental vessel sprouting at 0.1 uM administered from 24 hrs post fertilization and measured after 72 hrs by fluorescence microscopy relative to control. Also on record: scale not given: the % may be the effect or the level left. The format is functional. The procedure, abridged:
as §2

The subject of test [32] is PC-3. The test can be described thus: Cell cycle arrest in human PC3 cells assessed as reduction in S phase population at 1 uM incubated for 48 hrs by propidium iodide staining based flow cytometry. Type of test: functional.
The test system of test [33] is PC-3. The test can be described thus: Induction of apoptosis in human PC3 cells assessed as late apoptotic cells at 1 uM incubated for 48 hrs by annexin V FITC and propidium iodide staining based flow cytometry (reference value: 1.2 %). The format is functional. The procedure, abridged:
as §1

The subject of test [34] is Danio rerio. The test can be described thus: Antiangiogenic activity in transgenic fli1a:EGFP-tagged zebrafish embryo assessed as reduction in intersegmental vessel sprouting at 0.1 to 1 uM administered from 24 hrs post fertilization and measured after 72 hrs by fluorescence microscopy relative to control. Type of test: functional. Also noted: scale not given: the % may be the effect or the level left. The procedure, abridged: as §2

The source made the active and inactive calls. No cut-off for these calls is given here.

Regarding `O=C(Nc1nc2ccc(Cl)cc2s1)c1cn(-c2ccccc2)nc1-c1ccc(F)cc1`, the Activity with PC-3 [1] was 6.9%; with PC-3 [3], 74.8%; with Danio rerio [4], 47.3%; in the test with PC-3 [5] it was “Dose-dependent effect”; in the test with PC-3 [7], “Dose-dependent effect”; in the test on PC-3 [8] it was 16.7%. For the same compound, the Activity in the test on PC-3 [9] is 2.8%; with PC-3 [10] it was 2.1%; with PC-3 [11], “Dose-dependent effect”; in the test with Danio rerio [13], “Dose-dependent effect”; with PC-3 [15] it was 1.1%; with PC-3 [18], 65.5%. In addition, the Activity entry with PC-3 [20] is “Dose-dependent effect”; with PC-3 [21], “Dose-dependent effect”; with PC-3 [22], “Dose-dependent effect”; in the test on PC-3 [24], 9.6%; with PC-3 [25], 13.8%; in the test with PC-3 [27], 10.4%. Besides, the Activity with PC-3 [28] stood at 81.4%; in the test on Danio rerio [30], 54.5%; in the test with Danio rerio [31] it was 16%; in the test on PC-3 [33] it was 3.7%. In addition, the viability at 5 µM in the test on PC-3 [2] amounted to 70.9%. The inhibition entry in the test with U-87 MG [6], in the test with PC-3 [12] and with PC-3 [19] was “Active” in each case. Besides, the half-inhibitory concentration (IC50) was 3.32 µM in the test with HT-29; 45.7 µM in the test with HEK-293T; 6.77 µM in the test on U-87 MG [14]; 3.17 µM with PC-3 [16]; 3.87 µM in the test with A549. In addition, the viability at 3 µM with PC-3 [17] was 77.2%. The viability at 1 µM with PC-3 [23] is 84.8%. Further, the outcome with PC-3 [26] and in the test with PC-3 [32] was Active. The inhibition at 5 µM in the test with PC-3 [29] amounted to 100%.

In the case of `CNC(=O)c1ccccc1Sc1ccc2c(/C=C/c3ccccn3)n[nH]c2c1` [AXITINIB], the Activity with Danio rerio [34] was 63.1 - 90.4%.
